assay: Toxicity liver stage against HepG2, at 10uM; type: cell-based; set-up: test concentration 10 uM, cell line HepG2-A16-CD81EGFP; details: human, HepG2-A16-CD81EGFP cells; read-out: INHIBITION
How it was run: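 Uninfected HepG2-A16-CD81EGFP cells, 3 × 10^3 per well, 1536-well, plated on prespotted compound at 10 μM final, parasite-free screening media added to match infected plates; puromycin 10 μM positive, DMSO 0.5% negative; run in parallel with 48 h PbLuc assay at 37 °C, 5% CO2; viability by CellTiter-Glo luminescence, normalized to controls.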

| SMILES | cytotoxicity at 10 µM [%] |
| --- | --- |
| O=C1CC(c2cccnc2)c2c(c(C(=O)O)cn2-c2ccccc2F)N1 (stereo unspecified) | 1.85 |
| C[S+](C)[c-]1c(=O)[nH]c(=O)n(CCc2ccc(F)cc2)c1=O | 2.86 |
| N[C@@H]1c2ccccc2C2(CCN(C(=O)c3cncc(Cl)c3)CC2)[C@H]1O | -2.78 |
| CN(C)C(=O)N1CCC2(CCCN(CCOc3ccccc3)C2)C1 (stereo unspecified) | -0.537 |
| Cn1ccnc1CN1CCCN(Cc2noc(C3CC3)n2)CC1 | -3.33 |
| COCCN1C[C@H]2CCN(C(=O)c3cc(C)on3)CC[C@H]2S1(=O)=O | -1.69 |
| O=C1CC(N(C(=O)c2ccc(Oc3ccccc3)cc2)C2CC2)C(=O)N1 (stereo unspecified) | -2.94 |
| Cc1ncc(C(=O)N2CCCC(n3cccn3)C2)s1 (stereo unspecified) | -5.8 |
| CCn1cc(-n2cc3nc(N4CCC(C)CC4)[nH]cc-3c2=O)cn1 | 6.97 |
| CC(C)c1ccc(NS(=O)(=O)C=c2[nH]c(=O)n3cccc3c2=O)cc1 | -4.55 |
| CCn1c(CN(C)C)nnc1C1CCN(Cc2ccncc2)CC1 | 8.18 |
| COCCC(=O)N1CCCC2(CCC(=O)N(CCc3c[nH]cn3)C2)C1 (stereo unspecified) | -3.76 |
| CSc1ccc(C(=O)C2CCCN(C(=O)CCCn3cncn3)C2)cc1 (stereo unspecified) | 6.26 |
| CCn1cnnc1CN(C)c1nccc(C2CCCC2)n1 | 0.998 |
| NC(=O)C1CCCN1Cc1cccc(NC(=O)c2cccs2)c1 (stereo unspecified) | -12.7 |
| Cc1csc(N2CCCN(C(=O)Cc3cccs3)CC2)n1 | -6.87 |
| O=C(c1ccoc1)N1CCO[C@]2(CCC[C@@H]2COCc2cccnc2)C1 | 6.32 |
| O[C@H]1[C@H](NCCc2cnccn2)c2ccccc2C12CCNCC2 | -7.32 |
| Cc1nc2ccccc2c(=O)n1CCC(=O)N1CCNC(=O)C1 | -19 |
| Cc1cc(C(=O)N2CCN(C(=O)CC(C)C)[C@@H]3CS(=O)(=O)C[C@@H]32)no1 | -5.45 |
| CCc1[nH]c2c(CNc3cnccn3)cc(F)cc2c1C | -2.61 |
| CCN1CCC(c2nc3ccc(NC4CCC4)cn3n2)CC1 | -121 |
| Cc1cnc(Nc2nccnc2C2CCN(C)CC2)s1 | 2.52 |

| SMILES | cytotoxicity at 10 µM [%] |
| --- | --- |
| CC(C)n1ccnc1CN1CCCN(C(=O)c2cnn(C)c2)CC1 | -22.4 |
| COCCOCC(=O)Nc1ccc(Br)cc1F | -10.5 |
| CN(C)CCOCc1nnc2n1CCN(Cc1ccoc1)CC2 | -10.7 |
| CN1CCC(CNC(=O)c2ccc3cccc(Cl)c3n2)C1 (stereo unspecified) | -8.93 |
| O=C(CCn1ccnc1)N1CCCC(n2cncn2)C1 (stereo unspecified) | 0.0383 |
| Cc1nc(C)n(CC2CCCCN2CC(=O)NCc2ccccn2)n1 (stereo unspecified) | 2.07 |
| Cc1nsc(C(=O)NCCc2cccs2)n1 | -2.67 |
| O=C1CN(C(=O)C2CCOC2)CCN1Cc1ccc(Cl)cc1 (stereo unspecified) | -150 |
| O=C(C1CCOCC1)N1CCC2(CC1)CC(Oc1ccccc1)CO2 (stereo unspecified) | -17.3 |
| c1cnnc(N2CCCC2CNCc2noc(C3CC3)n2)c1 (stereo unspecified) | -7.45 |
| Cc1cnc(C(=O)N2CCC3(CC2)CC(c2ccncc2)C(=O)N3)cn1 (stereo unspecified) | 9.14 |
| Fc1cccc(CN2CCC(c3noc(-c4ccccn4)n3)CC2)c1F | -12.8 |
| O=C(NCc1nncn1-c1ccccc1)C1CCCCC1 | -22.1 |
| CCOCc1nc2c(c(NC(CC)c3ccncc3)n1)CCNCC2 (stereo unspecified) | -0.0944 |
| Cn1nc(C2CC2)cc1C(=O)N1CCC(c2nnsc2S(C)(=O)=O)CC1 | -0.81 |
| c1ccc(-c2nnc(CNCC3CCCN3c3cccnn3)o2)cc1 (stereo unspecified) | -10.5 |
| c1ccc2c(N3CCCC3Cn3cccn3)ncnc2c1 (stereo unspecified) | 7.94 |
| OC(COCc1ccccc1)CN1CCC(Cn2cccn2)CC1 (stereo unspecified) | -1.49 |
| O=C(NCCc1cccc(F)c1)c1nc2c(s1)CCCN2C(=O)C1CC1 | -91.4 |
| CC(CNC(=O)c1cc(Cl)ccc1F)N1CCCC1 (stereo unspecified) | -4.43 |
| CCCc1noc(CCC(=O)N2CCCC2c2ccsc2)n1 (stereo unspecified) | -11 |
| CN(Cc1ccc(Cl)s1)C(=O)CN(C)C1CCc2ccccc21 (stereo unspecified) | 18.1 |
| CNC(=O)c1ccc(OC)c(NCc2noc(-c3cccs3)n2)c1 | 2.76 |

| SMILES | cytotoxicity at 10 µM [%] |
| --- | --- |
| Cc1nc(C)n(CC2CCCN(Cc3cccc(C(N)=O)c3)C2)n1 (stereo unspecified) | -29 |
| COCCNC(=O)[C@H]1C[C@@H]2CCN(Cc3ccncc3)C[C@H]2O1 | 2.6 |
| CCSc1cc(C(=O)NC(C)c2cccc(N3CCOC3=O)c2)ccn1 (stereo unspecified) | 24.1 |
| CNC(=O)CN1CCN(C(=O)Nc2ccc(Cl)cc2F)CC1 | 1.41 |
| c1csc(-c2noc(C3CCCNC3)n2)c1 (stereo unspecified) | -2.5 |
| COc1ccc(C(C)(C)C(=O)NCc2n[nH]c(=O)[nH]2)cc1 | 1.07 |
| Cc1nc(C2CCCN(C(=O)CN3CCCC3=O)C2)sc1C (stereo unspecified) | -6.96 |
| CC(C)(C)c1noc(CN2CCN(C(=O)c3ccco3)CC2)n1 | -15.8 |
| Cn1ccnc1CC1CCCN(C(=O)Cc2ccccc2)C1 (stereo unspecified) | -4.14 |
| CCc1cc(=O)n(CC(=O)N2CCCC2)c(-c2ccc(F)cc2)n1 | 8.66 |
| CCc1ncnc2c1CCN(C(=O)c1ccccn1)CC2 | 2.43 |
| Cc1nc(-c2ccccc2C)n(CC(=O)NC(C)C)n1 | 7.47 |
| Cc1ccc(CN2C[C@H](OCC3CCN(C)CC3)[C@H]3COC[C@H]32)o1 | 6.19 |
| O=C(NCc1cncc2c1CCN(C1CCOCC1)C2)c1ccco1 | -0.758 |
| O=C(C1CCCC1)N1CCN(Cc2nc(-c3ccco3)no2)CC1 | -7.84 |
| COc1ccc(OCc2cc(C(=O)N3CCC(O)CC3)n[nH]2)c(Cl)c1 | -1.69 |
| CN(C)c1ccc(CCCNC(=O)NCC(O)c2ccsc2)cc1 (stereo unspecified) | -6.88 |
| CC(Cn1cccn1)NC(=O)NCc1ccc(S(N)(=O)=O)cc1 (stereo unspecified) | 3.63 |
| CNC(=O)c1ccc(-n2c(COCC(=O)O)nc3c(C)cccc32)o1 | -3.33 |
| CCN1CCCC1CNCc1cc2cc3c(cc2[nH]c1=O)OCCO3 (stereo unspecified) | 5.07 |
| Cc1ccccc1N1CCN(C(=O)Cc2ccc3c(c2)OCO3)CC1=O | 6.17 |
| CNc1ncc(CN2CCCC2c2[nH]ncc2C(=O)N(C)C)cn1 (stereo unspecified) | 2.91 |
| CC(C)C(=O)NC1COC2(CCN(C(=O)c3cccnc3)CC2)C1 (stereo unspecified) | 4.26 |

| SMILES | cytotoxicity at 10 µM [%] |
| --- | --- |
| Cc1nc(N)c2ccc(C3CCCCN3)nc2n1 (stereo unspecified) | -0.05 |
| CC(=O)c1ccc(-n2ccc3nc(N4CCCC4)ncc3c2=O)cc1 | 1.45 |
| CN(C)c1nc2sc(C(=O)N3CCN(C(=O)OC(C)(C)C)CC3)cc2s1 | 1.71 |
| CC(=O)N1CC(c2n[nH]c3ncccc23)C1 | 19.5 |
| NC(=O)CN1CCCN(C(=O)Cc2cccc(C(F)(F)F)c2)CC1 | -3.05 |
| COCCN(C)C[C@@H]1CCC[C@@H]2CN(Cc3ccc(OC)nc3)C[C@@H]21 | 8.13 |
| Cn1ccnc1CN1CC[C@@H](NS(C)(=O)=O)[C@@H]1Cc1cccnc1 | 8.54 |
| COc1ncccc1CNC(=O)N1CCC(CNC(C)=O)CC1 | 3.4 |
| CC(C)COC(C)C(=O)NCc1cc(F)cc(F)c1 (stereo unspecified) | 3.37 |
| COc1ccc(NC(=O)CCc2c(C)nc3cc(O)nn3c2C)cn1 | -9.21 |
| Cc1cc(C)c(CNC(=O)NCc2nnc3n2CCCC3)c(=O)[nH]1 | -5.34 |
| CCOc1ccccc1C(=O)N1CCCC(O)(CN(C)C)C1 (stereo unspecified) | -1.73 |
| CN(C)Cc1ccnc(C2CN(Cc3c(F)cccc3F)CCO2)n1 (stereo unspecified) | -3.14 |
| O=C(NCCNc1cnccn1)c1scnc1Cl | 8.11 |
| Cc1ncsc1C(=O)N1CCCC1c1c(C)nn(C)c1C (stereo unspecified) | 0.71 |
| Cc1ccc(C(=O)N2CCC3(CCC(=O)N(CC(N)=O)C3)CC2)c(O)c1 | -11.5 |
| Cc1ccc(-c2nnn(CCN3C(=O)CCC3=O)n2)cc1 | 1.33 |
| O=C(O)c1cc(-c2ccccc2)ns1 | 1.91 |
| CC(Nc1nccc(CCC(F)(F)F)n1)c1nc(-c2ccncc2)no1 (stereo unspecified) | 4.74 |
| O=C(CN1CCC(c2ccccc2)CC1)NCc1cc2n(n1)CCNC2 | 3.03 |
| Cc1n[nH]c(C)c1CCCNCc1cn(CCC(N)=O)c2ccccc12 | 8.45 |
| CC(C)(C)c1cnc(CN2CCCS(=O)(=O)CC2)o1 | -3.97 |
| Cc1oc(C(=O)Nc2ccccc2F)cc1S(N)(=O)=O | -1.07 |

| SMILES | cytotoxicity at 10 µM [%] |
| --- | --- |
| COc1c(C)cnc(CN2CCn3c(nnc3C3CC3)C2)c1C | -4.94 |
| CS(=O)(=O)N1CC[C@H]2[C@H](C[C@@H](Cn3cncn3)N2CC2CC2)C1 | -6.25 |
| O=C(Nc1cccs1)N(CCO)CCOCC(F)(F)F | 3.84 |
| O=C(O)CCn1ccc(=O)c2cc(F)ccc21 | 1.09 |
| Cc1nnc2n1CCN(C(=O)c1ccn(-c3cccc(F)c3)n1)C2 | -144 |
| CCn1cc(C#N)c(=O)c2cc(Br)ccc21 | 1.35 |
| CCC(CNS(=O)(=O)c1cccc(C(=O)OC)c1)N1CCCC1 (stereo unspecified) | -8.93 |
| OCCN(Cc1nc(-c2ccc3c(c2)OCO3)no1)CC1CC1 | 8.37 |
| Cc1nn(C)c(Cl)c1C1CCCN1C(=O)c1cc(Cl)c[nH]1 (stereo unspecified) | -6.83 |
| Cc1nccn1-c1ccc(NS(=O)(=O)c2cccnc2)cn1 | -4.73 |
| Cn1nnc(NCc2ccc(-c3ccc(Br)cc3)o2)n1 | -11.1 |
| CCS(=O)(=O)NC(CCSC)C(=O)Nc1ccc(C)cc1C (stereo unspecified) | -8.9 |
| O=C(NCc1ccccn1)N1CC=C(c2ccccc2)CC1 | 14.9 |
| Cc1nc(C)n(CC2CCCN2CC(=O)NCc2ccco2)n1 (stereo unspecified) | -18.5 |
| O=C(N1CCCC1)N1CCCC2(CCN(c3ccsc3)C2=O)C1 (stereo unspecified) | -74.1 |
| CCNC(=O)N1CCC2(CC1)CCn1c(-c3ccccc3)cnc12 | -8.19 |
| Cc1c(C(=O)N2CCCC2c2cnn(C)c2)cnn1-c1ccccc1 (stereo unspecified) | -23.7 |
| CCN1CCN(Cc2c(-c3ccco3)[nH]c3ncccc23)CC1 | -5.91 |
| Cc1ccc(CNC(C)c2ccc3[nH]c(=O)[nH]c3c2)s1 (stereo unspecified) | -10.7 |

From ChEMBL document CHEMBL4513216, “Probing the Open Global Health Chemical Diversity Library for Multistage-Active Starting Points for Next-Generation Antimalarials” (ACS Infect Dis, 2020)
